Converted amounts (≈) assume the structure as drawn.
Tests used:
Staphylococcus aureus [1] = experiment: Growth inhibition against Beta lactamase producing bacteria, Staphylococcus aureus (ATCC90124) was determined for the compound in the combination with Ampicillin; format: functional
Outline: (§1)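 Bacteria (β-lactamase producers) were grown in Mueller Hinton broth and diluted to 10⁷ cfu/mL. They were inoculated into the same medium containing ampicillin plus triazole and incubated at 37 °C for 20 h. The MIC was the lowest concentration leaving the medium free of turbidity.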

Proteus vulgaris [2] = experiment: Growth inhibition against Beta lactamase producing bacteria, Proteus vulgaris (IID OX-19)was determined for the compound in the combination with Ampicillin; format: functional; outline: as §1
Proteus mirabilis [3] = experiment: Growth inhibition against Beta lactamase producing bacteria, Proteus mirabilis (121K) was determined for the compound in the combination with Ampicillin; format: functional; outline: as §1
Escherichia coli [4] = experiment: Growth inhibition against Beta lactamase producing bacteria, Escherichia coli (TH-397) was determined for the compound in the combination with Ampicillin; format: functional; outline: as §1
Escherichia coli [5] = experiment: Minimum inhibitory concentration against 30 strains of Escherichia coli; format: functional
Serratia marcescens [6] = experiment: Growth inhibition against Beta lactamase producing bacteria, Serratia marcescens was determined for the compound in the combination with Ampicillin; format: functional; outline: as §1
Escherichia coli [7] = experiment: Growth inhibition against Beta lactamase producing bacteria, Escherichia coli (TH-13) was determined for the compound in the combination with Ampicillin; format: functional; outline: as §1
Staphylococcus aureus [8] = experiment: Growth inhibition against Beta lactamase producing bacteria, Staphylococcus aureus (S-54K) was determined for the compound in the combination with Ampicillin; format: functional; outline: as §1
Escherichia coli [9] = experiment: Minimum inhibitory concentration of Ampicillin required for growth inhibition of Beta lactamase producing bacteria Clinically isolated Escherichia coli (TH-13); format: functional
Outline: (§2)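 The inoculum was 10⁷ cfu/mL, incubated at 37 °C for 20 h. The MIC was the lowest concentration that left the medium free of turbidity.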

Serratia marcescens [10] = experiment: Minimum inhibitory concentration of Ampicillin required for growth inhibition of Beta lactamase producing bacteria Serratia marcescens; format: functional
Outline: (§3)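 Micro broth dilution MIC of ampicillin tested on its own. β-Lactamase-producing bacteria were grown in Mueller Hinton broth and inoculated at 10⁷ cfu/mL into medium containing ampicillin.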

Escherichia coli [11] = experiment: Minimum inhibitory concentration of Ampicillin required for growth inhibition of Beta lactamase producing bacteria Clinically isolated Escherichia coli (TH-397); format: functional
Outline: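 Broth microdilution in Mueller Hinton broth. Ampicillin was tested with the triazole fixed at 10 µg/mL against a β-lactamase-producing clinical isolate, with an inoculum of 10⁷ cfu/mL. Plates were incubated at 37 °C for 20 h. The MIC was the lowest concentration that left the medium free of turbidity.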

Proteus mirabilis [12] = experiment: Minimum inhibitory concentration of Ampicillin required for growth inhibition of Beta lactamase producing bacteria Proteus mirabilis (121K); format: functional; outline: as §3
Staphylococcus aureus [13] = experiment: Minimum inhibitory concentration of Ampicillin required for growth inhibition of Beta lactamase producing bacteria Staphylococcus aureus (S-54K); format: functional; outline: as §2
Proteus vulgaris [14] = experiment: Minimum inhibitory concentration of Ampicillin required for growth inhibition of Beta lactamase producing bacteria Proteus vulgaris (IID OX-19); format: functional; outline: as §3
Staphylococcus aureus [15] = experiment: Minimum inhibitory concentration of Ampicillin required for growth inhibition of Beta lactamase producing bacteria Staphylococcus aureus (ATCC90124); format: functional; outline: as §2
[16] = Inhibitory activity against cephalosporinase from Proteus vulgaris TH-147 using cephalexin (40 uM) as a substrate
Outline: (§4)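 Isolated β-lactamase (cephalosporinase) was inhibited in a microiodometric assay. Substrate concentration was 40 μM, and the 50% inhibitory concentration (M) was determined.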

[17] = Inhibitory activity against cephalosporinase from Proteus morganii TH-64 using cephalothin (40 uM) as a substrate; […]; set-up: species or system Morganella morganii; outline: as §4
Beta-lactamase OXA-1 = Beta-lactamase OXA-1 (Escherichia coli, UniProt P13661); experiment: Inhibitory activity against Beta-lactamase type OXA1 (penicillinase) from Escherichia coli OXA1 using ampicillin (40 uM) as a substrate
Outline: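 Isolated β-lactamase tested by microiodometric assay, measuring substrate hydrolysis. Ampicillin substrate at 40 μM. Value reported as the 50% inhibitory concentration.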

[18] = Inhibitory activity against cephalosporinase from Proteus morganii TH-64 using cephalothin (40 uM) as a substrate; set-up: species or system Morganella morganii
Outline: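 Isolated β-lactamases were tested by the microiodometric assay, with each line's substrate at 40 μM.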

Chain of Beta-lactamase OXA-1 (P13661 whole entry): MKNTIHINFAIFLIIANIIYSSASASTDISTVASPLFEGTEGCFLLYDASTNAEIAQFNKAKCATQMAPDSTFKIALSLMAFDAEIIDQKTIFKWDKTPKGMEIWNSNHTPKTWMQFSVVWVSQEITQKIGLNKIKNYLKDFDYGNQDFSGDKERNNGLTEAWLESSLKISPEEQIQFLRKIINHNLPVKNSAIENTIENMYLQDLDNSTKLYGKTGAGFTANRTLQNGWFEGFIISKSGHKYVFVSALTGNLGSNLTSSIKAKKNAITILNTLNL

Structure (SMILES) | MIC (Staphylococcus aureus [1]) | MIC (Proteus vulgaris [2]) | MIC (Proteus mirabilis [3]) | MIC (Escherichia coli [4]) | MIC50 (Escherichia coli [5]) | MIC70 (Escherichia coli [5]) | MIC (Serratia marcescens [6]) | MIC (Escherichia coli [7]) | MIC (Staphylococcus aureus [8]) | further results
CC1(C)S[C@@H]2[C@H](NC(=O)[C@H](N)c3ccccc3)C(=O)N2[C@H]1C(=O)O.CC1(C)[C@H](C(=O)O)N2C(=O)C[C@H]2S1(=O)=O | 0.2 µg/mL | 1.56 µg/mL | 6.25 µg/mL | 0.78 µg/mL | 12.5 µg/mL | 100 µg/mL | 3.13 µg/mL | 6.25 µg/mL | 0.2 µg/mL | 
CC1(C)S[C@@H]2[C@H](NC(=O)C(N)c3ccccc3)C(=O)N2[C@H]1C(=O)O.COC(=O)c1cnnn1C[C@@]1(C)[C@H](C(=O)[O-])C2C(=O)CC2S1(=O)=O.[Na+] (stereo not given in full) | 0.2 µg/mL | 0.39 µg/mL | 0.78 µg/mL | 6.25 µg/mL |  |  | 25 µg/mL | 6.25 µg/mL | 0.2 µg/mL | 
CC1(C)[C@H](C(=O)O)N2C(=O)C[C@H]2S1(=O)=O.CCN1CCN(C(=O)N[C@@H](C(=O)N[C@@H]2C(=O)N3[C@@H]2SC(C)(C)[C@@H]3C(=O)O)c2ccccc2)C(=O)C1=O |  |  |  |  | 12.5 µg/mL | 25 µg/mL |  |  |  | 
CC1(C)S[C@@H]2[C@H](NC(=O)C(N)c3ccccc3)C(=O)N2[C@H]1C(=O)O.C[C@]1(Cn2cc([Si](C)(C)C)nn2)[C@H](C(=O)[O-])C2C(=O)CC2S1(=O)=O.[Na+] (stereo not given in full) | 0.39 µg/mL | 1.56 µg/mL | 25 µg/mL | 50 µg/mL |  |  | 100 µg/mL | 100 µg/mL | 0.78 µg/mL | 
CC1(C)S[C@@H]2[C@H](/N=C/N3CCCCCC3)C(=O)N2[C@H]1C(=O)O.CC1(C)[C@H](C(=O)O)N2C(=O)C[C@H]2S1(=O)=O |  |  |  |  | 0.1 µg/mL | 0.39 µg/mL |  |  |  | 
CC1(C)S[C@@H]2[C@H](NC(=O)C(N)c3ccccc3)C(=O)N2[C@H]1C(=O)O.COC(=O)c1cn(C[C@@]2(C)[C@H](C(=O)[O-])C3C(=O)CC3S2(=O)=O)nn1.[Na+] (stereo not given in full) | 0.2 µg/mL | 0.39 µg/mL | 0.78 µg/mL | 3.13 µg/mL |  |  | 12.5 µg/mL | 3.13 µg/mL | 0.2 µg/mL | 
CC1(C)S[C@@H]2[C@H](/N=C/N3CCCCCC3)C(=O)N2[C@H]1C(=O)O [AMDINOCILLIN] |  |  |  |  | 3.13 µg/mL (≈ 9.62 µM) | 12.5 µg/mL (≈ 38.4 µM) |  |  |  | 
CC1(C)S[C@@H]2[C@H](NC(=O)[C@H](N)c3ccccc3)C(=O)N2[C@H]1C(=O)O [AMPICILLIN] |  |  |  |  | 400 µg/mL (≈ 1140 µM) | >400 µg/mL |  |  |  | MIC (Escherichia coli [9]): 200 µg/mL (≈ 572 µM); MIC (Serratia marcescens [10]): 400 µg/mL (≈ 1140 µM); MIC (Escherichia coli [11]): 400 µg/mL (≈ 1140 µM); MIC (Proteus mirabilis [12]): > 400 µg/mL; MIC (Staphylococcus aureus [13]): 25 µg/mL (≈ 71.5 µM); MIC (Proteus vulgaris [14]): 200 µg/mL (≈ 572 µM); MIC (Staphylococcus aureus [15]): 25 µg/mL (≈ 71.5 µM)
CC1=C(C(=O)O)N2C(=O)[C@@H](NC(=O)[C@H](N)c3ccccc3)[C@H]2SC1 [CEPHALEXIN ANHYDROUS] |  |  |  |  | 25 µg/mL (≈ 72 µM) | 100 µg/mL (≈ 288 µM) |  |  |  | 
O=C(O)[C@H]1/C(=C/CO)O[C@@H]2CC(=O)N21 [CLAVULANIC ACID] |  |  |  |  |  |  |  |  |  | IC50 [16]: 160 nM; IC50 [17]: Not Active; IC50 (Beta-lactamase OXA-1): 3200 nM
CCN1CCN(C(=O)N[C@@H](C(=O)N[C@@H]2C(=O)N3[C@@H]2SC(C)(C)[C@@H]3C(=O)O)c2ccccc2)C(=O)C1=O [PIPERACILLIN] |  |  |  |  | 50 µg/mL (≈ 96.6 µM) | 200 µg/mL (≈ 386 µM) |  |  |  | 
CC1(C)[C@H](C(=O)O)N2C(=O)C[C@H]2S1(=O)=O [SULBACTAM] |  |  |  |  |  |  |  |  |  | IC50 [16]: 800 nM; IC50 [18]: 1000 nM; IC50 (Beta-lactamase OXA-1): 22000 nM
